ChEMBL document CHEMBL3098028, “Synthesis and in vitro and in vivo pharmacological evaluation of new 4-aminoquinoline-based compounds” (ACS Med Chem Lett, 2013)
Converted amounts (≈) assume the structure as drawn.

Columns and labels:
[1] = test system: Plasmodium falciparum; assay: Antiplasmodial activity against chloroquine-resistant Plasmodium falciparum K1 after 24 hrs by [3H]hypoxanthine incorporation assay; assay type: functional, organism-based
Outline: (§1)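 Antiplasmodial testing was done at the Swiss Tropical and Public Health Institute. Chloroquine, the reference drug, was tested as its diphosphate salt.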

[2] = test system: Plasmodium berghei; assay: Antimalarial activity against Plasmodium berghei ANKA infected in C57BL/6 mouse assessed as reduction in parasitemia at 5 mg/kg, po qd for 4 days measured on day 7 by light microscopic analysis relative to control; assay type: functional; parameters: scale not given: the % may be the effect or the level left
Outline: (§2)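 Male C57/BL6 mice were infected with P. berghei ANKA and dosed orally once daily for four days at 1, 10, 5 or 20 mg/kg, with 5 mice per dose group. The negative control received blank formulation solution. Blood smears were taken on days 3, 5 and 7, and parasitemia was read by light microscopy. The result is % parasitemia reduction on day 7 versus placebo.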

[3] = test system: Liver microsome; assay: Drug metabolism in rat liver microsomes assessed as 2-(5-((4-chlorophenyl)(2-(7-chloroquinolin-4-ylamino)ethylamino)methyl)-1H-tetrazol-1-yl)-2-methylpropan-1-ol level at 5 uM after 1 hr by LC-MS/MS analysis; assay type: ADME
[4] = Hepatic extraction ratio in human liver microsomes at 1 uM after 40 mins; assay type: ADME; details: read-out: ERH
[5] = test system: Mus musculus; assay: AUC (0 to infinity) in C57BL/6 mouse at 40 mg/kg, po; assay type: ADME, organism-based, Plasma; parameters: time infinity, dose 40 mg/kg, route oral; details: in vivo
Outline: (§3)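 Healthy male C57/BL6 mice received a single intravenous dose (2.5 or 5.0 mg/kg) or oral dose (20 or 40 mg/kg). Plasma concentrations were followed over time to give AUC0-∞ in min·μmol/L, alongside t1/2, CL, Vd, Vss, Cmax, Tmax and oral bioavailability. Values are means of five animals.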

[6] = Kinetic solubility of the compound in phosphate buffered saline at pH 7.4 after 2 hrs by HPLC analysis; assay type: physicochemical; details: read-out: Kinetic_solubility
[7] = test system: Mus musculus; assay: AUC (0 to infinity) in C57BL/6 mouse at 5 mg/kg, iv; assay type: ADME, organism-based, Plasma; parameters: dose 5 mg/kg, route intravenous, time infinity; details: in vivo; outline: as §3
[8] = test system: Liver microsome; assay: Drug metabolism in human liver microsomes assessed as 2-(5-((4-chlorophenyl)(2-(7-chloroquinolin-4-ylamino)ethylamino)methyl)-1H-tetrazol-1-yl)-2-methylpropan-1-ol level at 5 uM after 1 hr by LC-MS/MS analysis; assay type: ADME
[9] = test system: Plasmodium falciparum; assay: Antiplasmodial activity against chloroquine-sensitive Plasmodium falciparum 3D7 after 24 hrs by [3H]hypoxanthine incorporation assay; assay type: functional, organism-based; outline: as §1
[10] = test system: Mus musculus; assay: AUC (0 to infinity) in C57BL/6 mouse at 20 mg/kg, po; assay type: ADME, organism-based, Plasma; parameters: time infinity, dose 20 mg/kg, route oral; details: in vivo; outline: as §3
[11] = test system: CHO; assay: Cytotoxicity against CHO cells; assay type: cell-based; details: Cricetulus griseus
[12] = Kinetic solubility of the compound in 0.01 M HCl at pH 2 after 2 hrs by HPLC analysis; assay type: physicochemical; details: read-out: Kinetic_solubility
[13] = test system: Plasmodium falciparum; assay: Resistance index, ratio of IC50 for chloroquine-resistant Plasmodium falciparum K1 to IC50 for chloroquine-sensitive Plasmodium falciparum 3D7; assay type: functional
[14] = Drug metabolism in hepatocytes (unknown origin) assessed as 4-(2-((1-tert-butyl-1H-tetrazol-5-yl)(4-chlorophenyl)methylamino)ethylamino)-7-chloroquinoline 1-oxide level at 5 uM after 6 hrs by LC-MS/MS analysis; assay type: ADME, cell-based, Hepatocyte
[15] = test system: Plasmodium falciparum; assay: Antiplasmodial activity against chloroquine-resistant Plasmodium falciparum W2 after 24 hrs by [3H]hypoxanthine incorporation assay; assay type: functional, organism-based; outline: as §1
[16] = test system: Liver microsome; assay: Drug metabolism in human liver microsomes assessed as 4-(2-((1-tert-butyl-1H-tetrazol-5-yl)(4-chlorophenyl)methylamino)ethylamino)-7-chloroquinoline 1-oxide level at 5 uM after 1 hr by LC-MS/MS analysis; assay type: ADME
[17] = Drug metabolism in hepatocytes (unknown origin) assessed as 2-(5-((4-chlorophenyl)(2-(7-chloroquinolin-4-ylamino)ethylamino)methyl)-1H-tetrazol-1-yl)-2-methylpropan-1-ol level at 5 uM after 6 hrs by LC-MS/MS analysis; assay type: ADME, cell-based, Hepatocyte
[18] = Hepatic extraction ratio in mouse liver microsomes at 1 uM after 40 mins; assay type: ADME, Microsome; details: read-out: ERH
[19] = test system: Plasmodium berghei; assay: Antimalarial activity against Plasmodium berghei ANKA infected in C57BL/6 mouse assessed as reduction in parasitemia at 20 mg/kg, po qd for 4 days measured on day 7 by light microscopic analysis relative to control; assay type: functional; parameters: scale not given: the % may be the effect or the level left; outline: as §2
[20] = test system: Liver microsome; assay: Drug metabolism in rat liver microsomes assessed as 4-(2-((1-tert-butyl-1H-tetrazol-5-yl)(4-chlorophenyl)methylamino)ethylamino)-7-chloroquinoline 1-oxide level at 5 uM after 1 hr by LC-MS/MS analysis; assay type: ADME
[21] = test system: Plasmodium berghei; assay: Antimalarial activity against Plasmodium berghei ANKA infected in C57BL/6 mouse assessed as reduction in parasitemia at 10 mg/kg, po qd for 4 days measured on day 7 by light microscopic analysis relative to control; assay type: functional; parameters: scale not given: the % may be the effect or the level left; outline: as §2
[22] = test system: Mus musculus; assay: AUC (0 to infinity) in C57BL/6 mouse at 2.5 mg/kg, iv; assay type: ADME, organism-based, Plasma; parameters: time infinity, dose 2.5 mg/kg, route intravenous; details: in vivo; outline: as §3
[23] = test system: Plasmodium berghei; assay: Antimalarial activity against Plasmodium berghei ANKA infected in C57BL/6 mouse assessed as reduction in parasitemia at 1 mg/kg, po qd for 4 days measured on day 7 by light microscopic analysis relative to control; assay type: functional; parameters: scale not given: the % may be the effect or the level left; outline: as §2

Clc1ccc2c(NCCNC(c3ccccc3)c3nnn[nH]3)ccnc2c1 (configuration not stated)
IC50 [1]: 14900 nM

COc1ccc(C(NCCNc2ccnc3cc(Cl)ccc23)c2nnn[nH]2)cc1 (configuration not stated)
IC50 [1]: 13200 nM

CC(C)(C)n1nnnc1C(NCCNc1ccnc2cc(Cl)ccc12)c1ccc(Cl)c(Cl)c1 (configuration not stated)
Activity [2]: 46.9% | Drug metabolism [3]: Active | hepatic extraction ratio at 40 min, 1 µM [4]: > 0.8 | AUC [5]: 287 µmol·min/L | solubility kinetic at 2 h [6]: 25 µM (≈ 12.6 µg/mL) | AUC [7]: 222 µmol·min/L | Drug metabolism [8]: Active | IC50 [9]: 0.4 nM | AUC [10]: 256 µmol·min/L | IC50 [11]: 10500 nM | solubility kinetic at 2 h [12]: 194 µM (≈ 97.9 µg/mL) | IC50 [1]: 8 nM | Ratio IC50 [13]: 20 | Drug metabolism [14]: Active | IC50 [15]: 30.5 nM | Drug metabolism [16]: Active | Drug metabolism [17]: Active | hepatic extraction ratio at 40 min, 1 µM [18]: > 0.8 | Activity [19]: 44.5% | Drug metabolism [20]: Active | Activity [21]: 41.4% | AUC [22]: 104 µmol·min/L | Activity [23]: 22.7%

CC(C)(C)n1nnnc1C(NCCCNc1ccnc2cc(Cl)ccc12)c1ccccc1 (configuration not stated)
IC50 [9]: 2 nM | IC50 [1]: 27 nM | Ratio IC50 [13]: 13.5 | IC50 [15]: 39 nM

CC(C)(C)n1nnnc1C(NCCCCNc1ccnc2cc(Cl)ccc12)c1ccccc1 (configuration not stated)
IC50 [9]: 2 nM | IC50 [1]: 8 nM | Ratio IC50 [13]: 4 | IC50 [15]: 20 nM

Clc1ccc2c(NCCNC(c3ccc(Cl)c(Cl)c3)c3nnn[nH]3)ccnc2c1 (configuration not stated)
solubility kinetic at 2 h [6]: 70.1 µM (≈ 31.5 µg/mL) | solubility kinetic at 2 h [12]: 191 µM (≈ 85.7 µg/mL) | IC50 [1]: 4390 nM

Clc1ccc2c(NCCCCNC(c3ccccc3)c3nnn[nH]3)ccnc2c1 (configuration not stated)
IC50 [1]: 6850 nM
